In brackets after ≈: the same amount, converted by molar mass. Activity calls are given as the source filed them. The rule behind the calls is not given here.
Assays:
[1] = Cytotoxicity against mouse NIH/3T3 cells by GRE-Luciferase reporter gene assay; assay type: cell-based; conditions: nih3t3
Summary of the method: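 NIH3T3 cells carrying GRE-luciferase reporter stimulated with 10 nM SAG as Hh pathway agonist, used as counter-screen for nonspecific cytotoxicity.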

[2] = Inhibition of Wnt signaling (unknown origin) expressed in mouse L Wnt3A cells co-cultured with HEK293 cells after 48 hrs by Super-top flash reporter gene assay; assay type: cell-based; conditions: Homo sapiens, HEK293, 48 h
Summary of the method: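 Mouse L Wnt3A cells and HEK293 Super-Top Flash TCF-luciferase stable cells mixed 1:1, 12,000 cells/well, grown 24 h, then compound in DMSO diluted in DMEM added. After 48 h at 37°C, Bright-Glo luminescence read; IC50 from signal inhibition, geometric mean of at least two runs ± SEM; LGK974 standard in each run.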

[3] = Intrinsic clearance in mouse liver microsomes at 1 uM preincubated for 10 mins followed by NADPH addition measured for 30 to 60 mins by LC-MS/MS analysis; assay type: ADME; conditions: read-out: CLH
Summary of the method: (§1)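 Liver microsomes (mouse or human, 0.2 mg/mL) with 1 µM substrate in 100 mM phosphate pH 7.4, preincubated 10 min, then started with 1 mM NADPH. Sampled at 0, 30, 60 min, quenched in cold acetonitrile with internal standard, LC-MS/MS. t1/2 from ln % remaining slope; scaled with 20 mg protein/g liver, liver 87.5 (mouse) or 25.7 (human) g/kg.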

[4] = biological target: T1, Protein-serine O-palmitoleoyltransferase porcupine (Homo sapiens) (UniProt Q9H237); assay: Inhibition of porcupine (unknown origin) in HEK293T cells transfected with pLibin-WNT3A plasmid assessed as reduction in Wnt3A secretion into cell culture medium at 0.1 uM after 48 hrs by Western blot technique; assay type: cell-based; conditions: HEK-293T
T1 sequence (whole entry): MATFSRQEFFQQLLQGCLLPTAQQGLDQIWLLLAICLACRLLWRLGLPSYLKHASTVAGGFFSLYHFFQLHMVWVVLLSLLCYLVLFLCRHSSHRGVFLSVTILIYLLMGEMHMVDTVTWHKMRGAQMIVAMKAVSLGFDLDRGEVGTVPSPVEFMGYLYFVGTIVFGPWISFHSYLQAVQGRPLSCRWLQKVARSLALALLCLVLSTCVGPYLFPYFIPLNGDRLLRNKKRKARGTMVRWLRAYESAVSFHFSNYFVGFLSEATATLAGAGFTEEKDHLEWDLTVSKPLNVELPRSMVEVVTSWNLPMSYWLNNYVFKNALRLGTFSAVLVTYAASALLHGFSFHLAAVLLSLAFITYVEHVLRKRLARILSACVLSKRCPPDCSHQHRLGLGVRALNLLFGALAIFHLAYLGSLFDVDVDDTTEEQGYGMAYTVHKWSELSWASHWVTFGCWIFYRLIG
Summary of the method: (§2)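 HEK293T cells in 6-well plates at 60% confluence, transfected with 1 µg pLibin-WNT3A plasmid or vehicle and treated at the same time with 0.1 µM compound. After 48 h, culture supernatant and cell lysate (40-50 µg protein) separated by SDS-PAGE, blotted to PVDF and probed for Wnt3A.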

[5] = Half life in Sprague-Dawley rat at 2 mg/kg, iv by LC-MS/MS analysis; assay type: ADME, organism-based; conditions: in vivo
Summary of the method: (§3)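 Male Sprague-Dawley rats (200-250 g), fasted 12 h before dosing, food returned ~4 h post-dose. Solution at 1 mg/mL in NMP/Tween80/PEG400/water (10/1/50/39) given by tail vein at 2 mL/kg or oral gavage at 10 mL/kg. Plasma from timed blood samples precipitated with cold acetonitrile plus internal standard, measured by LC-MS/MS; noncompartmental PK parameters.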

[6] = Intrinsic clearance in human liver microsomes at 1 uM preincubated for 10 mins followed by NADPH addition measured for 30 to 60 mins by LC-MS/MS analysis; assay type: ADME; conditions: read-out: CLH; summary of the method: as §1
[7] = Tmax in Sprague-Dawley rat plasma at 10 mg/kg, po by LC-MS/MS analysis; assay type: ADME, organism-based; summary of the method: as §3
[8] = Cmax in Sprague-Dawley rat plasma at 2 mg/kg, iv by LC-MS/MS analysis; assay type: ADME, organism-based; design: dose 2 mg/kg, route intravenous; summary of the method: as §3
[9] = Volume of distribution at steady state in Sprague-Dawley rat at 2 mg/kg, iv by LC-MS/MS analysis; assay type: ADME, organism-based; conditions: in vivo, read-out: Vdss; summary of the method: as §3
[10] = Thermodynamic solubility of the compound in FaSSIF at 4 mg/ml at pH 6.5 after overnight incubation by LC-MS/MS analysis; assay type: physicochemical; conditions: read-out: Therm_solubility
Summary of the method: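 4 mg/mL suspension in FaSSIF (pH 6.5) shaken 1 h, then equilibrated overnight at room temperature; supernatant after centrifugation quantified by LC-MS/MS.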

Rattus norvegicus = assay: AUC (0 to 24 hrs) in Sprague-Dawley rat plasma at 2 mg/kg, iv by LC-MS/MS analysis; assay type: ADME, organism-based; design: dose 2 mg/kg, time < 24 hr, route intravenous; conditions: in vivo; summary of the method: as §3
[11] = AUC (0 to 24 hrs) in Sprague-Dawley rat plasma at 10 mg/kg, po by LC-MS/MS analysis; assay type: ADME, organism-based; design: dose 10 mg/kg, time < 24 hr, route oral; summary of the method: as §3
[12] = Half life in mouse liver microsomes at 1 uM preincubated for 10 mins followed by NADPH addition measured for 30 to 60 mins by LC-MS/MS analysis; assay type: ADME; summary of the method: as §1
[13] = Chemical stability in simulated gastric fluid assessed as compound remaining at 200 uM at 40 degC after 24 hrs by HPLC technique; assay type: physicochemical; conditions: read-out: Stability
Summary of the method: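 Compound at 200 µM in simulated gastric fluid (3.8 mL conc. HCl diluted to 1000 mL water), held at 40°C for 24 h; percent remaining reported.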

[14] = Half life in Sprague-Dawley rat at 10 mg/kg, po by LC-MS/MS analysis; assay type: ADME, organism-based; conditions: in vivo; summary of the method: as §3
[15] = Oral bioavailability in Sprague-Dawley rat at 10 mg/kg by LC-MS/MS analysis; assay type: ADME, organism-based; conditions: in vivo; summary of the method: as §3
[16] = Effect on Wnt3A level in HEK293T cells transfected with pLibin-WNT3A plasmid at 0.1 uM after 48 hrs by Western blot technique; assay type: cell-based; conditions: human, hek-293t; summary of the method: as §2
[17] = Stability in rat plasma assessed as compound remaining at 1 uM after 8 hrs by LC-MS/MS analysis; assay type: ADME, cell-free; conditions: read-out: Stability
Summary of the method: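 Compound at 1 µM incubated in blank rat plasma for 8 h, deproteinized with acetonitrile plus internal standard, centrifuged, supernatant measured by LC-MS/MS; percent remaining.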

[18] = Cmax in Sprague-Dawley rat plasma at 10 mg/kg, po by LC-MS/MS analysis; assay type: ADME, organism-based; design: dose 10 mg/kg, route oral; summary of the method: as §3
[19] = Half life in human liver microsomes at 1 uM preincubated for 10 mins followed by NADPH addition measured for 30 to 60 mins by LC-MS/MS analysis; assay type: ADME; summary of the method: as §1
Wnt3A = assay: Potency index, ratio of LGK974 IC50 to compound IC50 for Wnt signaling (unknown origin) expressed in mouse L Wnt3A cells co-cultured with HEK293; assay type: cell-based; conditions: Homo sapiens

| SMILES | Activity [1] | IC50 [2] | further results |
| --- | --- | --- | --- |
| O=C(Cc1ccc2c(c1)C(=O)c1ccccc1-2)Nc1ccc(-c2cccnc2)cc1 | Non-toxic | > 1000 nM |  |
| Cc1cc(-c2ccc(CC(=O)Nc3ccc4c(c3)[nH]c3ccccc34)cc2)ccn1 | Non-toxic | 2.3 nM | CLint scaled at 1 µM [3]: 67 mL/min/kg; inhibition [4]: Active; half-life [5]: 150 min; CLint scaled at 1 µM [6]: 41 mL/min/kg; Tmax [7]: 1 h; Cmax [8]: 1950 ng/mL; Vd [9]: 2.7 L/kg; solubility thermodynamic [10]: 2 µg/mL (≈ 5.11 µM); AUC (Rattus norvegicus): 7442 ng·h/mL; AUC(0-t) at 24 h [11]: 11300 ng·h/mL; half-life at 1 µM [12]: 91 min; remaining at 24 h, 200 µM [13]: 100%; half-life [14]: 186 min; bioavailability [15]: 30%; Activity [16]: Non-toxic; remaining at 8 h, 1 µM [17]: 100%; Cmax [18]: 2880 ng/mL; half-life at 1 µM [19]: 43 min |
| Cc1cc(-c2ncc(CC(=O)Nc3ccc4c(c3)C(F)(F)c3ccccc3-4)cc2C)ccn1 | Non-toxic | 2.7 nM |  |
| O=C(Cc1ccc2c(c1)Cc1ccccc1-2)Nc1ccc(-c2cccnc2)cc1 | Non-toxic | 231 nM |  |
| O=C(Cc1ccc2c(c1)oc1ccccc12)Nc1ccc(-c2cnccn2)cn1 | Non-toxic | 136 nM |  |
| Cc1cc(-c2ccc(CC(=O)Nc3ccc4c(c3)C(F)(F)c3ccccc3-4)cc2)ccn1 | Non-toxic | 3.5 nM |  |
| O=C(Cc1ccc2c(c1)Cc1ccccc1-2)Nc1ccc(-c2cnccn2)cn1 | Non-toxic | 454 nM |  |
| Cc1cc(-c2ncc(CC(=O)Nc3ccc4c(c3)Cc3ccccc3-4)cc2C)ccn1 | Non-toxic | 2.5 nM |  |
| Cc1cc(-c2ccc(CC(=O)Nc3ccc4c5ccccc5n(C)c4c3)cc2)ccn1 | Non-toxic | 191 nM |  |
| Cc1cc(-c2ncc(CC(=O)Nc3ccc4c(c3)C(=O)c3ccccc3-4)cc2C)ccn1 | Non-toxic | 2.8 nM |  |
| Cc1cc(-c2ccc(CC(=O)Nc3ccc4c(c3)C(=O)c3ccccc3-4)cc2)ccn1 | Non-toxic | 0.45 nM | CLint scaled at 1 µM [3]: 508 mL/min/kg; inhibition [4]: Active; CLint scaled at 1 µM [6]: 149 mL/min/kg; solubility thermodynamic [10]: < 1 µg/mL; half-life at 1 µM [12]: 12 min; Ratio IC50 (Wnt3A): 2; remaining at 24 h, 200 µM [13]: 99%; Activity [16]: Non-toxic; remaining at 8 h, 1 µM [17]: 100%; half-life at 1 µM [19]: 12 min |
| O=C(Cc1ccc2c(c1)C(=O)c1ccccc1-2)Nc1ccc(-c2cnccn2)cn1 | Non-toxic | > 1000 nM |  |
| Cc1cc(-c2ncc(CC(=O)Nc3ccc4c5ccccc5n(C)c4c3)cc2C)ccn1 | Non-toxic | 49 nM |  |
| Cc1cc(-c2ccc(CC(=O)Nc3ccc4c(c3)oc3ccccc34)cc2)ccn1 | Non-toxic | 9 nM |  |
| Cc1cc(-c2ccc(CC(=O)Nc3ccc4c(c3)Cc3ccccc3-4)cc2)ccn1 | Non-toxic | 1.4 nM |  |
| Cc1cc(-c2ncc(CC(=O)Nc3ccc4c(c3)oc3ccccc34)cc2C)ccn1 | Non-toxic | 13 nM |  |
| Cc1cc(-c2ncc(CC(=O)Nc3ccc(-c4cnccn4)cn3)cc2C)ccn1 [WNT-974] |  | 0.9 nM | inhibition [4]: Active; Activity [16]: Non-toxic |
| O=C(Cc1ccc2c(c1)oc1ccccc12)Nc1ccc(-c2cccnc2)cc1 | Non-toxic | 544 nM |  |
| Cc1cc(-c2ncc(CC(=O)Nc3ccc4c(c3)[nH]c3ccccc34)cc2C)ccn1 | Non-toxic | 2.6 nM |  |

From ChEMBL document CHEMBL3758157, “Design, synthesis, and evaluation of potent Wnt signaling inhibitors featuring a fused 3-ring system” (Eur J Med Chem, 2016)
